From ChEMBL document CHEMBL5113474, “Triazole-substituted phenylboronic acids as tunable lead inhibitors of KPC-2 antibiotic resistance” (Eur J Med Chem, 2022)
In brackets after ≈: the same amount, converted by molar mass.

Tests used:
[1] = test system: Bacteria; experiment: Inhibition of bacterial beta-lactamase KPC-2 expressed in Escherichia coli BL21 (DE3) using nitrocefin as substrate at 1 uM by spectrophotometric analysis relative to control
Outline: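 Purified recombinant KPC-2 tested against the chromogenic β-lactam nitrocefin at 1 µM inhibitor. Hydrolysis was followed as the rise in absorbance at 482 nm (ε482 = 17,400 M-1 cm-1). Activity is expressed as percent inhibition relative to an uninhibited control.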

[2] = test system: Escherichia coli; format: functional, BL21 (DE3); details: time 16-18 hrs
[3] = Cytotoxicity against HEK293 cells assessed as cell viability at 5 to 50 ug/ml incubated for 24 hrs in presence of cefotaxime by MTT assay relative to control; details: human, at 5 to 50 µg/mL
[4] = Cytotoxicity against HEK293 cells assessed as cell viability at 5 to 50 ug/ml incubated for 24 hrs by MTT assay relative to control; details: human, at 5 to 50 µg/mL
[5] = Inhibition of bacterial beta-lactamase KPC-2 expressed in Escherichia coli BL21 (DE3) using nitrocefin as substrate assessed as inhibition constant by Cheng-Prusoff equation analysis; design: species or system Bacteria
[6] = test system: Escherichia coli; experiment: microbe, parasite or virus in culture; format: functional; details: BL21 (DE3), dose 50 µg/ml, time 16-20 hrs
[7] = test system: Escherichia coli; experiment: microbe, parasite or virus in culture; format: functional; details: BL21 (DE3), dose 50 µg/ml, time 16-20 hrs; remark: listed apart in the source
[8] = test system: Escherichia coli; experiment: Antibacterial activity against Escherichia coli NCTC10418; format: functional
[9] = test system: Escherichia coli; experiment: microbe, parasite or virus in culture; format: functional; details: BL21 (DE3), dose 5 µg/ml, time 16-20 hrs
[10] = test system: Escherichia coli; experiment: microbe, parasite or virus in culture; format: functional; details: BL21 (DE3), dose 5 µg/ml, time 16-20 hrs; remark: listed apart in the source
[11] = physchem; details: 0.1 M phosphate buffer, pH 4.3

SMILES	inhibition [1] [%]	Ki [5] [nM]	MIC [6] [µg/mL]	MIC [7] [µg/mL]	MIC [8] [µg/mL]	MIC [9] [µg/mL]	MIC [10] [µg/mL]	pKa at 100 µM [11]	inhibition zone (IZ) [2] [mm]	viability at 24 h [3] [%]	viability at 24 h [4] [%]
OB(O)c1ccc(Cn2cc(-c3ccccc3)nn2)cc1	55	323	–	–	–	–	–	–	25.5	> 80	> 80
O=C(Nc1cccc(B(O)O)c1)c1ccccc1	40	–	–	–	–	–	–	–	25.2	> 80	> 80
OB(O)c1ccc(Cn2cc(-c3ccsc3)nn2)cc1	53	219	–	–	–	–	–	–	27.6	> 80	> 80
NCc1ccc(F)c(B(O)O)c1	–	–	–	–	–	–	–	–	19.9	–	–
OB(O)c1ccc(-c2ccccc2)cc1 [BIPHENYLBORONIC ACID]	–	–	–	–	–	–	–	–	32.2	–	–
OB(O)c1cccc(Cn2cc(-c3ccsc3)nn2)c1	92	32	≤ 0.06	–	> 64	≤ 0.06	≤ 0.06	–	32	–	–
O=C(Nc1cccc(B(O)O)c1)c1ccc2sccc2c1	10.2	–	–	–	–	–	–	–	26.1	–	–
OB(O)c1cccc(-c2ccccc2)c1	–	–	–	–	–	–	–	–	29.7	–	–
O=C(Nc1cccc(B(O)O)c1)c1cccs1	2	2900	–	–	–	–	–	–	26	> 80	> 80
CCC1CC(=O)CCN1c1ccccc1B(O)O (stereo not drawn)	–	–	–	–	–	–	–	–	18.7	–	–
OB(O)c1cc(Cn2cc(-c3ccsc3)nn2)ccc1F	53	240	≤ 0.06	≤ 0.06	> 64	≤ 0.06	≤ 0.06	10	29.9	–	–
[N-]=[N+]=NCc1cccc(B(O)O)c1	30	830	–	–	> 64	≤ 0.06	0.12 (≈ 0.678 µM)	–	30	> 80	> 80
COc1ccc(B(O)O)c(-n2cccn2)c1	–	–	–	–	–	–	–	–	21.7	–	–

Further lines, with some results ahead:

inhibition [1] [%]	Ki [5] [nM]	MIC [6] [µg/mL]	MIC [7] [µg/mL]	MIC [8] [µg/mL]	MIC [9] [µg/mL]	MIC [10] [µg/mL]	pKa at 100 µM [11]	SMILES	inhibition zone (IZ) [2] [mm]	viability at 24 h [3] [%]	viability at 24 h [4] [%]
61	–	–	–	–	–	–	–	OB(O)c1cccc(Cn2cc(-c3ccccn3)nn2)c1	25.9	–	–
16	–	–	–	–	–	–	–	CCC(=O)Nc1cccc(B(O)O)c1	25.2	> 80	> 80
45	275	–	–	–	–	–	–	OB(O)c1ccc(Cn2cc(-c3cccs3)nn2)cc1	27.5	–	–
25	–	2 (≈ 7.66 µM)	1 (≈ 3.83 µM)	> 64	–	–	–	CCOC(=O)c1cn(-c2cccc(B(O)O)c2)nn1	30	> 80	> 80
54	480	–	–	–	–	–	–	OB(O)c1cccc(Cn2cc(-c3cccnc3)nn2)c1	25.9	> 80	> 80
0.3	–	–	–	–	–	–	–	O=C(O)c1cn(-c2cccc(B(O)O)c2)nn1	32.9	> 80	> 80
59	–	–	–	–	–	–	–	OB(O)c1ccc(Cn2cc(-c3cccnc3)nn2)cc1	23.7	–	–
18	–	–	–	–	–	–	–	OB(O)c1cccc(-n2cc(-c3ccccc3)nn2)c1	26.2	–	–
7	860	–	–	–	–	–	–	COc1ccc(-c2cn(Cc3cccc(B(O)O)c3)nn2)cc1	25.6	> 80	> 80
75	38	0.25 (≈ 0.922 µM)	0.12 (≈ 0.443 µM)	> 64	0.25 (≈ 0.922 µM)	1 (≈ 3.69 µM)	8.31	OB(O)c1cccc(-n2cc(-c3ccsc3)nn2)c1	29.9	> 80	> 80
10	1020	2 (≈ 8.1 µM)	0.12 (≈ 0.486 µM)	> 64	2 (≈ 8.1 µM)	4 (≈ 16.2 µM)	–	O=C(O)c1cn(Cc2cccc(B(O)O)c2)nn1	21.4	> 80	> 80
7	900	–	–	–	–	–	–	CCOC(=O)c1cn(Cc2cccc(B(O)O)c2)nn1	31.8	–	–
